# Compounds with a hit are over-represented: about 1.8% of the library has one in this group of screens.
# NPY Y1 blocker = NPY-Y1 (human) receptor antagonism | P25929 | HEK293-CNG Y1 cells, membrane potential fluorescence; NPY at EC95, then isoproterenol | inhibition, % at 3.6 µM | 200,000 tested, 1% active | AID 1040;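 active = inhibition above the campaign mean inhibition of all tested compounds plus 3 SD, cut at about 20% in these data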;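 also: 0% = DMSO wells given NPY plus isoproterenol and 100% = isoproterenol alone without NPY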
# Target sequence (P25929 whole entry, looked up): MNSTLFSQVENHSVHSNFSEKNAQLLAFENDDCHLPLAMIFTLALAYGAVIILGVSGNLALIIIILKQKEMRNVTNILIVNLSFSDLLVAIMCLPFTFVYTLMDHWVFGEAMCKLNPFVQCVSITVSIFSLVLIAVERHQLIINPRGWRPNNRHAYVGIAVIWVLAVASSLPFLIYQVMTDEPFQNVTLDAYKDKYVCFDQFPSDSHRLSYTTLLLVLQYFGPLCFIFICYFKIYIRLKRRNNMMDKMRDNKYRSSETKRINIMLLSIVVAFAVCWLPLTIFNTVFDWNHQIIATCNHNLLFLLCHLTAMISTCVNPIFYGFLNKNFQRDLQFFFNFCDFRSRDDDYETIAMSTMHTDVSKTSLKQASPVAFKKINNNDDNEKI
#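 Assay system: HEK293 Y1/CNG channel cell line; Doses: single compound dose of 3.6 µM, 0.4% DMSO; Timing: dye 3 h, compound 60 min room temperature, stimulation 45 min; Technique: Membrane-potential fluorescent dye readout; Measure: % inhibition of NPY effect.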
# NPY1 pot ag = potentiators or agonists of human neuropeptide Y receptor Y1 | P25929 | NPY-Y1 expressing cells, potentiator/agonist activation | activation, % at 3.6 µM | 220,000 tested, 0.37% active | AID 1304; in the data active = activation above about 33%, passing the limit was not always enough;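 also: cells stimulated with NPY at EC10 then isoproterenol at EC100; 0% = low agonist plus stimulus and 100% = saturating agonist plus stimulus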
# NPY-Y2 antag = antagonists of human neuropeptide Y receptor Y2; 140,000 tested, 0.99% active; inhibition, % at 2.7 µM; NPY-Y2 expressing cells, antagonist mode; in the data active = inhibition above about 17%;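 also: 0% = vehicle with agonist challenge and 100% = reference antagonist with challenge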
# NPY2 pot ag = human NPY-Y2 potentiation or agonism, primary screen. activation, % at 3.6 µM. 220,000 tested, 0.45% active. AID 1359. cells expressing NPY-Y2, potentiator/agonist read-out; in the data active = activation above about 27%;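 also: cells stimulated with NPY near EC25 plus isoproterenol at EC100; 0% = vehicle plus submaximal agonist and 100% = vehicle plus saturating agonist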
# The depositor's hits bear a star; nt = no result shown.
SMILES,NPY Y1 blocker,NPY1 pot ag,NPY-Y2 antag,NPY2 pot ag
OC(COc1cccc2ccccc12)CN1CCCC1 (stereo not given),-15,99*,3,94*
c1ccc(Oc2ncnc3oc(-c4ccccc4)cc23)cc1,-1,7,2,-8
Oc1ccc(-c2nc3c4c(ncn3n2)-c2ccccc2CC42CCCC2)cc1,-5,26,1,9
CCC(=O)Nc1ccccc1C(=O)OC(c1ccccc1)c1ccccc1,27*,-24,24*,-4
COC(=O)c1ccccc1NC(=O)CN1CCN(C23CC4CC(CC(C4)C2)C3)CC1,96*,-127,64*,-39
Cc1ccccc1Nc1c(-c2cccnc2)nc2cccc(C)n12,-2,39*,nt,29*
CCCCn1c(=N)n(CC(O)COc2cccc(C)c2)c2ccccc21 (stereo not given),31*,-26,54*,-22
CCN(CC)c1ccc(NC(=O)CN2CCN(S(=O)(=O)c3cc(Cl)ccc3OC)CC2)cc1,-11,53*,-2,33*
O=C(Nc1cc(S(=O)(=O)N2CCCCC2)ccc1O)c1ccccc1NS(=O)(=O)c1ccc(F)cc1,3,18,-1,20
CN(C(=O)c1ccco1)c1nc2c(s1)CCCC2,9,-11,-1,7
CC(O)CNCc1ccc(-c2ccccc2)cc1 (stereo not given),6,1,8,0
COC(=O)CSc1nc2ccc(NC(=O)CSc3nnnn3Cc3ccccc3)cc2s1,-11,109*,-2,105*
COC(=O)Cc1c(C(=O)OC)nnn1-c1cccc(C(F)(F)F)c1,3,10,nt,-3
O=C(N=Nc1c(O)[nH]c2ccccc12)c1ccco1,8,7,nt,-9
CS(=O)(=O)N1CCC(C(=O)NCc2ccc3c(c2)OCO3)CC1,-1,14,nt,17
COc1ccc(-c2noc(COc3ccc4c(c3)OCO4)n2)cc1OC,26*,-23,12,-23
CCOC(=O)Cc1cnc(NC(=O)CSc2nc(C)c(CC)c(=O)[nH]2)s1,1,-21,nt,-11
COC(=O)Nc1nc(-c2ccccc2)c(C(=O)c2ccccc2)s1,30*,-18,13,-21
Cc1cc(C)n(-c2ccc(F)cc2CN2CCN(C3CCCC3)C(CCO)C2)n1 (stereo not given),20*,17,nt,-10
O=C(CC1NCCNC1=O)Nc1cccc([N+](=O)[O-])c1 (stereo not given),1,1,nt,2
CCOC(=O)Cn1c(S(=O)(=O)Cc2ccc(F)cc2)nc(-c2ccccc2)c1-c1ccccc1,38*,12,26*,-10
CCOC(=O)N1CCN(CC(O)COc2cc(C)ccc2C(C)C)CC1 (stereo not given),-13,92*,0,81*
Cc1c(Nc2nc(-c3ccccc3)cs2)c(=O)n(-c2ccccc2)n1C,-1,59*,1,78*
Cc1ccc(N2C(=O)c3ccccc3C2C(=O)c2ccc(O)cc2O)cc1 (stereo not given),1,16,0,7
Nc1ccc(N=Nc2ccccc2)c2ccccc12,nt,50*,nt,56*
SMILES,NPY Y1 blocker,NPY1 pot ag,NPY-Y2 antag,NPY2 pot ag
COc1ccc(CNCc2ccco2)cc1OCc1ccccc1,8,-12,9,0
Cc1c(C(=O)O)cccc1-c1ccc(/C=N/Nc2ccc(Br)cc2)o1,-7,8,-2,5
CC1=NN(c2ccc(Cl)cc2)C(=O)/C1=C\c1cccn1-c1ccc(S(N)(=O)=O)cc1,-17,60*,-6,49*
NNC(=O)C12CC3CC(C1)CC(n1ncnn1)(C3)C2,1,12,2,12
N#Cc1nc(-c2ccco2)oc1N1CCN(c2ccccc2)CC1,26*,-44,11,-4
CCOC(=O)c1c(O)cc(C)[nH]c1=O,nt,-9,nt,-2
S=c1nc[nH]c2c1ncn2C1CCCC1,nt,-1,nt,-2
CCc1ccc2c(c1)C(c1ccc([N+](=O)[O-])cc1)=NNC(c1ccc(Br)cc1)=N2,5,-7,0,11
Cc1c(CCOC(=O)c2cccc([N+](=O)[O-])c2)sc[n+]1CC(=O)c1ccccc1,3,6,nt,2
O=C(NCCO[N+](=O)[O-])c1cccnc1,4,23,nt,15
CCCCCC1CCC(C(=O)O)CC1 (stereo not given),26*,-38,12,-13
CC(C)CC(c1nnnn1C1CCCCC1)N1CCN(c2ncccn2)CC1 (stereo not given),5,-16,2,5
O=C(NCc1ccco1)C(c1ccncc1)N(C(=O)Cc1cccs1)c1ccccc1 (stereo not given),5,1,nt,-14
C/C(O)=C(/C=Nc1ccccc1)C(=O)Nc1ccccc1,4,-22,nt,-17
Cc1nn(-c2ccccc2)c(OC(=O)c2cccs2)c1S(=O)(=O)c1ccc([N+](=O)[O-])cc1,-4,-20,-2,-5
CCNNC(=O)C(O)(c1cccc(C)c1)c1cccc(C)c1,0,25,5,4
CNC(=S)N(CCc1c(C)[nH]c2ccc(C)cc12)Cc1cccs1,-9,43*,nt,31*
Cc1ccc(NC(=O)C(Nc2ccccc2)c2ccccc2)cc1 (stereo not given),-2,-8,4,8
Cc1cccc(-c2nc3ccccc3c(=O)n2NC(=O)/C=C/c2ccc([N+](=O)[O-])cc2)c1,80*,-90,105*,-20
CCOC(=O)CSc1nc2cc(S(=O)(=O)Nc3ccccc3OC)ccc2o1,-2,70*,-1,45*
O=C(c1ccc(-c2ccc(Cl)cc2Cl)o1)N1CCOCC1,2,-1,nt,-2
O=C(NCC1CC1)Nc1cccs1,nt,4,nt,-2
Cc1ccc2c(c1)C(c1ccc([N+](=O)[O-])cc1)=NNC(c1ccc(Br)cc1)=N2,25*,-2,17*,8
Cc1ccccc1NC(=O)CSc1nc(N)c2c3c(sc2n1)CSC(C)(C)C3,32*,-60,47*,-23
COc1ccc(C2(O)CCN(CC(=O)Nc3nc(-c4ccccc4)cs3)CC2)cc1,3,2,nt,7
SMILES,NPY Y1 blocker,NPY1 pot ag,NPY-Y2 antag,NPY2 pot ag
O=C(c1cccc(F)c1)N1CCC(c2nc3ccccc3s2)CC1,2,-10,nt,-12
CC/C(=N\Nc1ccccc1[N+](=O)[O-])c1ccc(O)cc1,-12,74*,nt,47*
Cn1c(=N)n(CC(O)c2cccc3ccccc23)c2ccccc21 (stereo not given),34*,-70,24*,-7
Cc1ccc2c(c1)-c1c(ssc1=S)C(C)(C)N2C(=O)CSc1nncn1C,-2,10,2,18
CC1=CC(C)(C)N(C(=O)C(C)N2C(=O)c3ccccc3C2=O)c2c(C)cc(C)cc21 (stereo not given),28*,0,18*,-9
CC(C)OP(=O)(OC(C)C)/C(C=O)=N\Nc1ccc([N+](=O)[O-])cc1,nt,51*,nt,53*

# Compound activity: PubChem, The Scripps Research Institute Molecular Screening Center
